Tests used:
Conditions in all cases: tested as the 18F-labelled form
Rattus norvegicus [1] = species: Rattus norvegicus; assay: Regional uptake of [18F]AFA in hypothalamus of rat pretreated with compound 7e; n=3; assay type: functional, organism-based
Rattus norvegicus [2] = species: Rattus norvegicus; assay: Regional uptake of [18F]AFA in blood of rat pretreated with compound 7e; n=3; assay type: functional, organism-based
Rattus norvegicus [3] = species: Rattus norvegicus; assay: Regional uptake of [18F]AFA in thalamus of rat pretreated with compound nisoxetine; n=3; assay type: functional, organism-based
How it was run: (§1)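 Male Sprague-Dawley rats, three per group, received blocker (2 mg/kg iv in saline) or saline only (controls) 10–15 min before about 20 µCi of tail-vein F-18 radioligand. Killed 60 min after tracer. Blood and brain regions weighed and gamma-counted. %ID/g was decay- and tail-corrected; mean ± SD.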

[4] = target: Sodium-dependent serotonin transporter (Rattus norvegicus) (UniProt P31652); assay: Specific binding of [18F]-AFA in rat striatum after nisoxetine treatment; n=3; assay type: functional, tissue-based
How it was run: (§2)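 Rats, three per group, were pretreated iv with blocker at 2 mg/kg in saline, or with saline as control, 10–15 min before tail-vein F-18 radioligand (about 20 µCi). Killed at 60 min and regional %ID/g determined. Specific binding = (region activity − cerebellum activity)/cerebellum activity; mean ± SD.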

[5] = target: Sodium-dependent serotonin transporter (Rattus norvegicus) (UniProt P31652); assay: Specific binding in rat hypothalamus at 60 min postinjection in vivo; assay type: functional, organism-based
How it was run: (§3)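 Male Sprague-Dawley rats, n=3 per time point, received about 20 µCi of F-18 radioligand in saline iv by tail vein and were killed at 10–120 min. %ID/g was measured with decay and tail-residual correction. Hypothalamic specific binding = (%ID/g hypothalamus − %ID/g cerebellum)/%ID/g cerebellum; mean ± SD.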

Rattus norvegicus [6] = species: Rattus norvegicus; assay: Regional uptake of [18F]-AFA in blood of rat pretreated with compound GBR-12935; n=3; assay type: functional, organism-based; how it was run: as §1
Rattus norvegicus [7] = species: Rattus norvegicus; assay: Regional uptake of [18F]-AFA in hypothalamus of rat pretreated with compound nisoxetine; n=3; assay type: functional, organism-based; how it was run: as §1
[8] = target: Sodium-dependent serotonin transporter (Rattus norvegicus) (UniProt P31652); assay: Specific binding of [18F]AFA in rat hippocampus after GBR-12935 treatment; n=3; assay type: functional, tissue-based; how it was run: as §2
Rattus norvegicus [9] = species: Rattus norvegicus; assay: Regional uptake of [18F]AFA in frontal cortex of rat pretreated with compound GBR-12935; n=3; assay type: functional, organism-based; how it was run: as §1
Rattus norvegicus [10] = species: Rattus norvegicus; assay: Regional uptake of [18F]AFA in hypothalamus of rat pretreated with compound GBR-12935; n=3; assay type: functional, organism-based; how it was run: as §1
Rattus norvegicus [11] = species: Rattus norvegicus; assay: Regional uptake of [18F]AFA in cerebellum of rat pretreated with compound nisoxetine; n=3; assay type: functional, organism-based; how it was run: as §1
Rattus norvegicus [12] = species: Rattus norvegicus; assay: Regional uptake of [18F]AFA in cerebellum of rat pretreated with compound citalopram; n=3; assay type: functional, organism-based; how it was run: as §1
[13] = target: Sodium-dependent serotonin transporter (Rattus norvegicus) (UniProt P31652); assay: Specific binding in rat hypothalamus at 90 min postinjection in vivo; assay type: functional, organism-based; how it was run: as §3
[14] = target: Sodium-dependent serotonin transporter (Rattus norvegicus) (UniProt P31652); assay: Specific binding of [18F]AFA in rat thalamus after GBR-12935 treatment; n=3; assay type: functional, tissue-based; how it was run: as §2
[15] = target: Sodium-dependent serotonin transporter (Rattus norvegicus) (UniProt P31652); assay: Specific binding of [18F]AFA in rat frontal cortex after GBR-12935 treatment; n=3; assay type: functional, tissue-based; how it was run: as §2
Rattus norvegicus [16] = species: Rattus norvegicus; assay: Regional uptake of [18F]AFA in hippocampus of rat pretreated with compound nisoxetine; n=3; assay type: functional, organism-based; how it was run: as §1
[17] = target: Sodium-dependent serotonin transporter (Rattus norvegicus) (UniProt P31652); assay: Specific binding of [18F]AFA in rat hippocampus after nisoxetine treatment; n=3; assay type: functional, tissue-based; how it was run: as §2
Rattus norvegicus [18] = species: Rattus norvegicus; assay: Regional uptake of [18F]-AFA in blood of rat pretreated with compound citalopram; n=3; assay type: functional, organism-based; how it was run: as §1
Rattus norvegicus [19] = species: Rattus norvegicus; assay: Regional uptake of [18F]AFA in striatum of rat pretreated with compound citalopram; n=3; assay type: functional, organism-based; how it was run: as §1
Rattus norvegicus [20] = species: Rattus norvegicus; assay: Regional uptake of [18F]-AFA in striatum of rat pretreated with compound GBR-12935; n=3; assay type: functional, organism-based; how it was run: as §1
Rattus norvegicus [21] = species: Rattus norvegicus; assay: Regional uptake of [18F]AFA in frontal cortex of rat pretreated with compound 7e; n=3; assay type: functional, organism-based
[22] = target: Sodium-dependent serotonin transporter (Rattus norvegicus) (UniProt P31652); assay: Specific binding of [18F]AFA in rat hypothalamus after citalopram treatment; n=3; assay type: functional, tissue-based; how it was run: as §2
[23] = target: Sodium-dependent serotonin transporter (Rattus norvegicus) (UniProt P31652); assay: Specific binding of [18F]-AFA in rat striatum after citalopram treatment; n=3; assay type: functional, tissue-based; how it was run: as §2
[24] = target: Sodium-dependent serotonin transporter (Rattus norvegicus) (UniProt P31652); assay: Specific binding of [18F]AFA in rat thalamus after nisoxetine treatment; n=3; assay type: functional, tissue-based; how it was run: as §2
Rattus norvegicus [25] = species: Rattus norvegicus; assay: Regional uptake of [18F]AFA in thalamus of rat pretreated with compound GBR-12935; n=3; assay type: functional, organism-based; how it was run: as §1

Sequence of Sodium-dependent serotonin transporter (Rattus norvegicus) (P31652 whole entry): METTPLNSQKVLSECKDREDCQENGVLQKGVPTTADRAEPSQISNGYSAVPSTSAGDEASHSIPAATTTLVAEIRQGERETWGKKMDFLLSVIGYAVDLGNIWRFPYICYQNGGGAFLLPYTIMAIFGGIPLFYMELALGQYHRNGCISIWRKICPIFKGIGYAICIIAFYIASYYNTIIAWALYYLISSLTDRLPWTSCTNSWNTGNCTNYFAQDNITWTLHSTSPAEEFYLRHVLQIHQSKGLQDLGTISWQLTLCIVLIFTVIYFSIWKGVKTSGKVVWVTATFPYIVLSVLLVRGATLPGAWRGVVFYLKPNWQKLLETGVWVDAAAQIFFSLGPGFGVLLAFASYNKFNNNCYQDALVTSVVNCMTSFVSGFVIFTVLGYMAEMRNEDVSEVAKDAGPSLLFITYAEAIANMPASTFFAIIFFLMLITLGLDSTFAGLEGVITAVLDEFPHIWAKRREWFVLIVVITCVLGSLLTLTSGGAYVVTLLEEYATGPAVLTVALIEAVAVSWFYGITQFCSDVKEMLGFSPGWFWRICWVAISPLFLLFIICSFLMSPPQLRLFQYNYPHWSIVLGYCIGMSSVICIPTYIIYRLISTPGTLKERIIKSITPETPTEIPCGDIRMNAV

`CN(C)Cc1ccccc1Sc1ccc(CCF)cc1N` showed an Uptake (Rattus norvegicus [1]) of 0.15 %ID/g, an Uptake (Rattus norvegicus [2]) of 0.06 %ID/g and an Uptake (Rattus norvegicus [3]) of 0.29 %ID/g. For the same compound, the Specific binding [4] was 2.1 %ID/g, the Specific binding [5] was 3.35 %ID/g and the Uptake (Rattus norvegicus [6]) was 0.06 %ID/g. For the same compound, the Uptake (Rattus norvegicus [7]) was 0.33 %ID/g, the Specific binding [8] was 2.18 %ID/g and the Uptake (Rattus norvegicus [9]) was 0.17 %ID/g. The Uptake (Rattus norvegicus [10]) was 0.32 %ID/g, the Uptake (Rattus norvegicus [11]) was 0.07 %ID/g and the Uptake (Rattus norvegicus [12]) was 0.06 %ID/g. For the same compound, the Specific binding (dimensionless ratio) [13] was 4.36, the Specific binding [14] was 3.38 %ID/g and the Specific binding [15] was 1.98 %ID/g. It also gave an Uptake (Rattus norvegicus [16]) of 0.17 %ID/g, a Specific binding [17] of 1.63 %ID/g and an Uptake (Rattus norvegicus [18]) of 0.08 %ID/g. For the same compound, the Uptake (Rattus norvegicus [19]) was 0.09 %ID/g, the Uptake (Rattus norvegicus [20]) was 0.2 %ID/g and the Uptake (Rattus norvegicus [21]) was 0.1 %ID/g. For the same compound, the Specific binding [22] was 1 %ID/g, the Specific binding [23] was 0.5 %ID/g and the Specific binding [24] was 3.56 %ID/g. It also gave an Uptake (Rattus norvegicus [25]) of 0.25 %ID/g.

Source: ChEMBL document CHEMBL1145212, “Fluorinated diaryl sulfides as serotonin transporter ligands: synthesis, structure-activity relationship study, and in vivo evaluation of fluorine-18-labeled compounds as PET imaging agents” (J Med Chem, 2005)
